RORa inhibitor: inhibitors of orphan receptor RORA, primary screen, cell-based, luminescence | Nuclear receptor ROR-alpha (Homo sapiens), P35398 | CHO-K1 Gal4-RORA LBD luciferase reporter | inhibition, % at 10 µM | 65,000 compounds, 0.43% hits;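 active means inhibition above the mean of all tested compounds plus 3 SD, cut at about 52% in these data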;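 further: 0% = RORA-transfected cells with DMSO and 100% = mock-transfected cells lacking RORA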
Target sequence (P35398 whole entry, looked up, the tested form may be a part): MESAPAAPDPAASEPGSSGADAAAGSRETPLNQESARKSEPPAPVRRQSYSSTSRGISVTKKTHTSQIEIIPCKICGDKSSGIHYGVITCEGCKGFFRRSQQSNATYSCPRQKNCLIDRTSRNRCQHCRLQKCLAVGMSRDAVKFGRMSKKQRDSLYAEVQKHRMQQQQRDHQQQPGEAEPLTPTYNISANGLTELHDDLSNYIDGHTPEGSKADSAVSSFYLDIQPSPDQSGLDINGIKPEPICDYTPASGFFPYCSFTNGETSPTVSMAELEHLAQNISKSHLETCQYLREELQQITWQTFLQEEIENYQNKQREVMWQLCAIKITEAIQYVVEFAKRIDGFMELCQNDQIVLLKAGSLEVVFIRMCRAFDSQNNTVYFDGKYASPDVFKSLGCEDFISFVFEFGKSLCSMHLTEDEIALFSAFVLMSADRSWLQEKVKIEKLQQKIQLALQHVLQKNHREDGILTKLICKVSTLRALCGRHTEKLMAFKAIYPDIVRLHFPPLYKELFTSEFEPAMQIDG
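Test system – CHO-K1 Gal4-RORA LBD luciferase reporter cells · Schedule – 20 h at 37 °C · Signal – luminescence from basal luciferase reporter expression · Measure – percent inhibition of basal reporter luminescence, control-normalized · Control set – -RORA mock-transfected DMSO wells 100%, +RORA DMSO wells 0%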
Numbers without * were called inactive. This is one part of a sample in which hits are shown more often than they occur.

SMILES	RORa inhibitor
CCOC(=O)N1CCC(=C2c3ccc(Cl)cc3CCc3cccnc32)CC1	-12.3
COC(=O)c1ccccc1NC(=O)CSc1n[nH]c(CC(C)C)n1	1.5
Nc1nnnn1/N=C/C(Br)=C/c1ccccc1	76.9*
FC(F)(F)c1cc(-c2ccccc2)nc(N2CCCCCC2)n1	6.2
O=C1COc2ccc(OCc3ccc(F)cc3)cc21	-78.3
CCOC(=O)C(C(=O)OCC)C(CC(=O)C1CC1)c1ccccc1 (stereo not given)	6.7
CC(C)NC(=O)CCNS(=O)(=O)c1ccc(Br)cc1	7.9
c1ccn2c(CNc3ncnc4sccc34)nnc2c1	-1.7
CCOc1ccccc1C1CC(=O)Nc2cc(OC)c(OC)c(OC)c21 (stereo not given)	6.1
CC1CCCC(C)N1C(=O)c1cc(-c2cccs2)on1 (stereo not given)	-61.2
O=S(=O)(NC1CCCCCC1)c1cccc2cccnc12	16.7
Oc1ccc(-c2nnc(SCC3CCCCC3)o2)cc1	-58.9
CN(C)Cc1cc(C(C)(C)c2cc(CN(C)C)c(O)c(CN(C)C)c2)cc(CN(C)C)c1O	-1.0
O=C(CSc1nnc(Cn2nnc3ccccc32)o1)N(Cc1ccc(F)cc1)c1ccccc1	71.3*
N#Cc1c(NC(=O)COC(=O)C2CC3C=CC2C3)oc(-c2ccccc2)c1-c1ccccc1 (stereo not given)	12.5
COC(=O)c1cc2ccsc2n1CC(=O)Nc1cc(Cl)ccc1OC	-13.0
Cc1ccc(-c2csc3ncnc(Sc4nnc(CN5CCCCCC5=O)o4)c23)cc1	57.4*
CSc1ccc(/C=N/n2nnnc2N)cc1	-51.3
O=C(Nc1ccc2c(c1)OCO2)C1CCCCN1S(=O)(=O)c1ccc(F)cc1 (stereo not given)	8.4
Cc1cccc2cc3c(nc12)SC(=NCC1CCCO1)N(Cc1ccco1)C3 (stereo not given)	54.7*
O=C(Nc1ccccc1C(=O)N1CCOCC1)c1ccncc1	-16.0
Cc1cc(-n2nc(C)cc2C)nc(NS(=O)(=O)c2ccccc2)n1	-6.2
CCOC(=O)C1=Nc2ccccc2C1=[N+]=[N-]	75.8*
CCCCC(=O)N(c1ccc(C)c(C)c1)C1C=CS(=O)(=O)C1 (stereo not given)	3.2
c1ccc(-c2onc3cc4c(cc23)OCCO4)cc1	-74.3
SMILES	RORa inhibitor
CCCCC(=O)NCCNc1nc2c(c(=O)n(C)c(=O)n2C)n1Cc1ccc(F)cc1	9.6
CCOC(=O)c1[nH]c(C)c(C(=O)Nc2ccc(F)cc2)c1C	8.4
Cc1ccc(-c2ccc(/C=N/c3ncn[nH]3)o2)cc1Cl	-4.7
C=CCOc1ccc(C2c3c(oc4ccccc4c3=O)C(=O)N2c2ccccn2)cc1OCC (stereo not given)	-10.5
CCOCCCNCC(=O)N1CCN(S(=O)(=O)c2ccc(C)cc2)CC1	24.2
Cc1cc(NC(=O)COc2cccc3cccnc23)no1	-14.1
CCCn1nnnc1SCC(=O)N(C(C)C)C(C)C	2.8
O=c1oc2ccccc2n1CSc1nc2ccccc2s1	-66.1
COc1ccc(OC)c2sc(NC(=O)c3ccc(S(=O)(=O)N(C)C)cc3)nc12	-15.0
Cc1ccc2c(CSc3nnc(C4CC4)n3N)cc(=O)oc2c1C	2.7
Cn1cc(Cl)c(-c2nc3ccccc3[nH]2)n1	-55.6
C=CS(=O)(=O)c1ccc(Oc2ccc(S(=O)(=O)C=C)cc2)cc1	94.5*
COc1ccccc1C(=O)Nc1ccccn1	-44.7
O=c1c2ccccc2cnn1-c1nc2ccccc2s1	90.0*
O=C(Nc1ncnc2sc3c(c12)CCC3)c1ccco1	9.0
O=C(O)C1CCN(C(=O)NC2CCCCC2)CC1	10.1
O=C(O)[C@H](Cc1ccccc1)NC(=O)N1CCOCC1	9.2
COc1ccc(C(=O)c2ccccc2)c(O)c1	-9.5
CCCNc1nc2c(c(=O)n(C)c(=O)n2C)n1CCc1ccccc1	17.2
O=C(CCCOc1ccccc1)Nc1ccc2c(c1)OCCO2	3.7
CCn1nnc(-c2ccccc2NC(=O)C(F)(F)F)n1	-4.1
O=C(Sc1nnc(-c2ccccc2)o1)N1c2ccccc2Sc2ccccc21	25.0
Cc1cc(C(=O)CSc2nc3ccccc3[nH]2)c(C)n1C	-59.3
CCC(=O)N1CCc2cc(S(=O)(=O)N3CCc4ccccc4C3)ccc21	16.8
O=C(C1CCCN(S(=O)(=O)c2cccs2)C1)N1CCN(C2CCCCC2)CC1 (stereo not given)	-19.2
SMILES	RORa inhibitor
CC(=O)N1CCc2cc(S(=O)(=O)NC3CCCc4ccccc43)ccc21 (stereo not given)	23.5
COc1ccc2c(c1OC)C(=O)N1C2SC[C@H]1C(=O)NC1CC(C)(C)NC(C)(C)C1 (stereo not given in full)	7.9
COC(=O)[C@@H](NC(=O)NC1CCCc2ccccc21)C(C)C (stereo not given in full)	27.3
COc1cccc(N2CCN(c3ncnc4c3[nH]c3ccc(F)cc34)CC2C)c1 (stereo not given)	95.2*
O=C1c2ccccc2S(=O)(=O)N1Cc1nc2ccccc2s1	53.7*
Cc1cc(Nc2ccc(C)c(C)c2)n2nc(C)nc2n1	-38.4
COc1cc2[nH]c(=O)n(Cc3ccc(C(=O)NCC4CCCO4)cc3)c(=O)c2cc1OC (stereo not given)	5.9
COc1cc(-c2nnc3sc(-c4cccnc4)nn23)cc(OC)c1OC	15.0
CCn1c(SCC(=O)Nc2cccc(NC(C)=O)c2)nnc1C(C)C	23.0
Cc1noc(C)c1S(=O)(=O)Nc1ccc(C(=O)N2CCN(c3ccc(Cl)cc3)CC2)cc1	60.4*
O=C(CSc1nccc2ccccc12)N1CCN(Cc2ccc3c(c2)OCO3)CC1	4.1
O=C(N1CCN(Cc2ccc3c(c2)OCO3)CC1)C12CC3CC(CC(C3)C1)C2	7.9
CC#CCCCC(=O)Nc1cccc(C(=O)O)c1	-56.0
O=C(Nc1ccc(Cl)cc1)c1ccc2c(c1)OCO2	-8.6
O=C(COc1ccccc1)Nc1nc2ccccc2[nH]1	-55.2
Cc1cc(/C=N/n2cnnc2)c(C)n1-c1ccc(OCc2ccc(F)cc2)cc1	70.3*
C=CCn1c(C)cc(C(=O)COc2nncc3ccccc23)c1C	-79.6
COc1ccc2[nH]c(=O)c3c(c2c1)OC(C)(C)C=C3	57.7*
COc1ccc(N(C(=O)Cn2nnc3ccccc32)C(C(=O)NCc2ccco2)c2ccc(C)o2)cc1 (stereo not given)	20.2
Cc1occc1-c1nnc(SCC(=O)N2c3ccccc3CCc3ccccc32)n1C	6.1
O=S(=O)(C/C(=C/CO)S(=O)(=O)c1ccccc1)c1ccccc1	89.2*
Oc1c(CN2CCN(c3ccccn3)CC2)cc(Cl)c2cccnc12	60.4*
Cc1ccc2nc(NC3=NCN(CCN4CCOCC4)CN3)nc(C)c2c1	-8.4
CCOC(=O)c1[nH]c(C)c(C(=O)Nc2ccccc2F)c1C	-110.5
Cc1cc(C(=O)CN2C(=O)c3ccccc3S2(=O)=O)c(C)n1CC1CCCO1 (stereo not given)	61.7*
SMILES	RORa inhibitor
COC(=O)CCP(=O)(O)Cc1ccccc1CP(=O)(O)CCC(=O)OC	-0.2
COc1cccc(N2CCN(c3ncnc4c3[nH]c3ccccc34)CC2C)c1 (stereo not given)	95.3*
O=C(CSc1nnc(NC(=O)CN2CCOCC2)s1)Nc1ccccc1	8.5
COc1cccc(Cn2c(NCc3ccco3)nc3c2c(=O)n(C)c(=O)n3C)c1	62.2*
COc1cccc(CNC(=O)CCCNS(=O)(=O)c2cccs2)c1	0.6
Cc1nn(-c2nc3ccccc3s2)c(N)c1Sc1ccc(F)cc1	-26.0
CCOC(=O)N1CCC(NC(=O)C2CCCN(Cc3nc(-c4cccc(Cl)c4)oc3C)C2)CC1 (stereo not given)	63.3*
Cc1ccc(S(=O)(=O)Nc2cccc3ncccc23)s1	80.2*
O=C1Nc2ccccc2OC1CC(=O)N1CCCC1 (stereo not given)	-1.7
COC(=O)Cn1nc(-c2ccccc2)n(-c2ccccc2)c1=S	-13.2

High-throughput results deposited in PubChem BioAssay by The Scripps Research Institute Molecular Screening Center.
